Data as given in ChEMBL document CHEMBL1138270, “Antimycobacterial activities of novel 1-(cyclopropyl/tert-butyl/4-fluorophenyl)-1,4-dihydro- 6-nitro-4-oxo-7-(substituted secondary amino)-1,8-naphthyridine-3-carboxylic acid” (J Med Chem, 2007).
≈ marks a conversion by molar mass, not a printed value.

How the values were obtained:
[1] = tested on: Mycobacterium tuberculosis; assay: Antimycobacterial activity against Mycobacterium tuberculosis H37Rv by agar dilution method; assay type: functional
How it was run: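 MIC was determined by agar dilution, in duplicate.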

Vero = assay: Cytotoxicity against Vero cells after 72 hrs by MTT assay; assay type: cell-based; settings: Chlorocebus sabaeus
How it was run: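 Vero cells were exposed to serially diluted compound up to 62.5 µg/mL for 72 h. Viability was read by cellular conversion of MTT to formazan (CellTiter 96 non-radioactive proliferation assay), and IC50 was derived.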

[2] = tested on: Mycolicibacterium smegmatis; assay: Antimicrobial activity against Mycobacterium smegmatis by agar dilution method; assay type: functional
How it was run: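 Agar dilution against M. smegmatis ATCC 14468; MIC determined in duplicate.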

[3] = Inhibition of Mycobacterium smegmatis DNA gyrase supercoiling activity; parameters: species or system Mycolicibacterium smegmatis
How it was run: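 Gyrase purified from M. smegmatis was preincubated with compound in DMSO (5% DMSO in reaction). 400 ng relaxed pUC18 was added in 35 mM Tris-HCl pH 7.5, 5 mM MgCl2, 25 mM K-glutamate, 2 mM spermidine, 2 mM ATP, BSA, tRNA and 5% glycerol, 1 h at 37 °C. Samples were heat-inactivated, run on 1% agarose in TAE, and ethidium-stained; IC50 was derived.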

SMILES: CC(C)(C)n1cc(C(=O)O)c(=O)c2cc([N+](=O)[O-])c(N3CCC(n4c(=O)[nH]c5cc(Cl)ccc54)CC3)nc21
- MIC [1]: 2.88 µM (≈ 1.56 µg/mL)
- IC50 (Vero): 57.7 µM
- MIC [2]: 11.5 µM (≈ 6.24 µg/mL)

SMILES: COc1ccc(CC2C3=C(CCCC3)CCN2c2nc3c(cc2[N+](=O)[O-])c(=O)c(C(=O)O)cn3-c2ccc(F)cc2)cc1 (stereo unspecified)
- MIC [1]: 10.7 µM (≈ 6.25 µg/mL)
- IC50 (Vero): < 53.5 µM
- MIC [2]: 85.5 µM (≈ 50 µg/mL)

SMILES: CC(C)(C)n1cc(C(=O)O)c(=O)c2cc([N+](=O)[O-])c(N3CCC(N4CCCCC4)CC3)nc21
- MIC [1]: 1.7 µM (≈ 0.778 µg/mL)
- IC50 (Vero): > 137 µM
- MIC [2]: 6.84 µM (≈ 3.13 µg/mL)

SMILES: CC(C)(C)n1cc(C(=O)O)c(=O)c2cc([N+](=O)[O-])c(N3CCC(O)(c4ccc(Cl)cc4)CC3)nc21
- MIC [1]: 3.11 µM (≈ 1.56 µg/mL)
- IC50 (Vero): 125 µM
- MIC [2]: 24.9 µM (≈ 12.5 µg/mL)

SMILES: O=C(O)c1cn(C2CC2)c2nc(N3CCN(C(=O)C4COc5ccccc5O4)CC3)c([N+](=O)[O-])cc2c1=O (stereo unspecified)
- MIC [1]: 12 µM (≈ 6.25 µg/mL)
- IC50 (Vero): 59.9 µM
- MIC [2]: 6 µM (≈ 3.13 µg/mL)

SMILES: O=C(O)c1cn(C2CC2)c2nc(N3CCC(N4CCCCC4)CC3)c([N+](=O)[O-])cc2c1=O
- MIC [1]: 7.09 µM (≈ 3.13 µg/mL)
- IC50 (Vero): > 142 µM
- MIC [2]: 28.3 µM (≈ 12.5 µg/mL)

SMILES: CC1CN(c2nc3c(cc2[N+](=O)[O-])c(=O)c(C(=O)O)cn3C2CC2)CC(C)O1 (stereo unspecified)
- MIC [1]: 4.02 µM (≈ 1.56 µg/mL)
- IC50 (Vero): > 161 µM
- MIC [2]: 32.2 µM (≈ 12.5 µg/mL)

SMILES: CC1(C)COCN1c1nc2c(cc1[N+](=O)[O-])c(=O)c(C(=O)O)cn2C1CC1
- MIC [1]: 0.51 µM (≈ 0.191 µg/mL)
- IC50 (Vero): 167 µM
- MIC [2]: 4.17 µM (≈ 1.56 µg/mL)

SMILES: O=C(O)c1cn(-c2ccc(F)cc2)c2nc(N3CCN(Cc4ccc5c(c4)OCO5)CC3)c([N+](=O)[O-])cc2c1=O
- MIC [1]: 11.4 µM (≈ 6.25 µg/mL)
- IC50 (Vero): 57.1 µM
- MIC [2]: 45.7 µM (≈ 25 µg/mL)

SMILES: CC(C)(C)n1cc(C(=O)O)c(=O)c2cc([N+](=O)[O-])c(N3CCN(C(c4ccccc4)c4ccc(Cl)cc4)CC3)nc21 (stereo unspecified)
- MIC [1]: 1.35 µM (≈ 0.778 µg/mL)
- IC50 (Vero): > 108 µM
- MIC [2]: 174 µM (≈ 100 µg/mL)

SMILES: O=C(O)c1cn(-c2ccc(F)cc2)c2nc(N3CCC(O)(c4ccc(Cl)cc4)CC3)c([N+](=O)[O-])cc2c1=O
- MIC [1]: 2.89 µM (≈ 1.56 µg/mL)
- IC50 (Vero): 59.6 µM
- MIC [2]: 11.6 µM (≈ 6.25 µg/mL)

SMILES: O=C(O)c1cn(C2CC2)c2cc(N3CCNCC3)c(F)cc2c1=O [CIPROFLOXACIN]
- IC50 [3]: 15.1 µM

SMILES: COc1ccc(CC2C3=C(CCCC3)CCN2c2nc3c(cc2[N+](=O)[O-])c(=O)c(C(=O)O)cn3C(C)(C)C)cc1 (stereo unspecified)
- MIC [1]: 5.73 µM (≈ 3.13 µg/mL)
- IC50 (Vero): > 114 µM
- MIC [2]: 11.4 µM (≈ 6.25 µg/mL)

SMILES: O=C(O)c1cn(C2CC2)c2nc(N3CCN(C(=O)c4ccco4)CC3)c([N+](=O)[O-])cc2c1=O
- MIC [1]: 6.9 µM (≈ 3.13 µg/mL)
- IC50 (Vero): 68.9 µM
- MIC [2]: 27.6 µM (≈ 12.5 µg/mL)

SMILES: O=C(O)c1cn(-c2ccc(F)cc2)c2nc(N3CCC(n4c(=O)[nH]c5cc(Cl)ccc54)CC3)c([N+](=O)[O-])cc2c1=O
- MIC [1]: 2.69 µM (≈ 1.56 µg/mL)
- IC50 (Vero): 53.9 µM
- MIC [2]: 10.8 µM (≈ 6.25 µg/mL)

SMILES: CCN(CC)C(=O)C1CCCN(c2nc3c(cc2[N+](=O)[O-])c(=O)c(C(=O)O)cn3-c2ccc(F)cc2)C1 (stereo unspecified)
- MIC [1]: 3.05 µM (≈ 1.56 µg/mL)
- IC50 (Vero): > 122 µM
- MIC [2]: 12.2 µM (≈ 6.25 µg/mL)

SMILES: O=C(O)c1cn(-c2ccc(F)cc2)c2nc(N3CCN(C(=O)c4ccco4)CC3)c([N+](=O)[O-])cc2c1=O
- MIC [1]: 3.07 µM (≈ 1.56 µg/mL)
- IC50 (Vero): 123 µM
- MIC [2]: 24.6 µM (≈ 12.5 µg/mL)

SMILES: CC(C)(C)NC(=O)C1c2ccccc2CCN1c1nc2c(cc1[N+](=O)[O-])c(=O)c(C(=O)O)cn2-c1ccc(F)cc1 (stereo unspecified)
- MIC [1]: 2.79 µM (≈ 1.56 µg/mL)
- IC50 (Vero): 112 µM
- MIC [2]: 11.2 µM (≈ 6.25 µg/mL)

SMILES: CC(C)(C)NC(=O)C1c2ccccc2CCN1c1nc2c(cc1[N+](=O)[O-])c(=O)c(C(=O)O)cn2C(C)(C)C (stereo unspecified)
- MIC [1]: 2.99 µM (≈ 1.56 µg/mL)
- IC50 (Vero): 120 µM
- MIC [2]: 6 µM (≈ 3.13 µg/mL)

SMILES: CC1CN(c2nc3c(cc2[N+](=O)[O-])c(=O)c(C(=O)O)cn3C(C)(C)C)CC(C)O1 (stereo unspecified)
- MIC [1]: 7.74 µM (≈ 3.13 µg/mL)
- IC50 (Vero): 159 µM
- MIC [2]: 15.4 µM (≈ 6.25 µg/mL)

SMILES: CC(C)(C)n1cc(C(=O)O)c(=O)c2cc([N+](=O)[O-])c(N3CCn4cc(C(=O)O)nc4C3)nc21
- MIC [1]: 0.42 µM (≈ 0.192 µg/mL)
- IC50 (Vero): > 137 µM
- MIC [2]: 6.86 µM (≈ 3.13 µg/mL)
